We go through four molecules from PMC10527948 (European journal of pharmacology, 2023).

The test system of one data set is C3. Kind of data set: qRT-PCR of inflammatory gene expression in cytokine-treated astrocytes. In kind it is cell-based, rat. Particulars: 100 ng/ml cytokine, 24 hours. In a few lines: (§1)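 Confluent rat primary astrocytes in 6-well plates treated with 100 ng/ml TNF-α or IL-1β for 24 h. Total RNA extracted with TRIzol, purity checked by OD260/280, then reverse-transcribed. Gene-specific primers used with Gapdh as internal control; quantified by the 2−ΔCt method, n = 3 separate determinations.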
On the technique in general: Real-time PCR tracks product formation cycle by cycle.

The subject of a further data set is Lcn. Described as above. In kind it is cell-based, rat. Particulars: 100 ng/ml cytokine, 24 hours. In a few lines:
as §1

Another data set deals with Nt5e. Put plainly: qRT-PCR of gene expression in cytokine-treated astrocytes. In kind it is cell-based, rat. As to conditions: 100 ng/ml cytokine, 24 hours. In a few lines: as §1
Data set [1] concerns the target T1, membrane-bound ecto-5`-nucleotidase/CD73 (Rattus norvegicus, UniProt P21588).
T1 sequence (P21588 29-576): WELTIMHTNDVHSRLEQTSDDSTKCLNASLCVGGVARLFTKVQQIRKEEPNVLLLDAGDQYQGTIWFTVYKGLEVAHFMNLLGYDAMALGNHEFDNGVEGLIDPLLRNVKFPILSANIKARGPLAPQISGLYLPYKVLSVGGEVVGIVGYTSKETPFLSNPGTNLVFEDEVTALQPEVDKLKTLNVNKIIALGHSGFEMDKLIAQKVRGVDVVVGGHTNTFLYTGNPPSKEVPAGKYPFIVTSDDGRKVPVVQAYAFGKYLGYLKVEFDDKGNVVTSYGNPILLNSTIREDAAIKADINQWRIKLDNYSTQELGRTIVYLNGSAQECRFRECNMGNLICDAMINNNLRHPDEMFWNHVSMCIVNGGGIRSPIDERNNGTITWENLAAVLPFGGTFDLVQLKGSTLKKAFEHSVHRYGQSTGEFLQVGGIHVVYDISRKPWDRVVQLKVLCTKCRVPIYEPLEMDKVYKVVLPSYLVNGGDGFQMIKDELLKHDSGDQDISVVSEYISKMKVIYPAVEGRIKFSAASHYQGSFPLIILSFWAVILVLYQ
Put plainly: Ecto-5`-nucleotidase/CD73 enzyme assay. Particulars: for IC50: Dixon linearization, control primary astrocytes, 1.0 mM AMP; for % inhibition at indicated concentration: value in brackets in the Ki column, concentration not given. Format: biochemical. Summed up: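 Confluent primary cortical astrocytes from 1-day-old male Wistar rat pups, washed in phosphate-free HEPES/bicarbonate saline, pH 7.4. 15 min preincubation with inhibitor (in water, 1×10−9 to 1×10−3 M); 1.0 mM AMP solution added, 30 min at 37°C; stopped with cold perchloric acid. Pi by malachite green at 620 nm, normalised to BCA protein.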

For data set [2], the target named is T2, CD73 in reactive astrocytes (Rattus norvegicus, UniProt P21588).
T2 sequence (P21588 29-576): T1 sequence (P21588 29-576)
Kind of data set: CD73 enzyme assay in reactive astrocytes stimulated with TNFα or IL-1β. Format: biochemical. In a few lines:
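Rat primary astrocytes exposed to TNF-α or IL-1β for 24 h, then assayed for AMP hydrolysis (Pi release by malachite green, per mg protein per min). Inhibitor tested at a single 50 μM concentration, or as a 1–250 μM series in cells given 0.1 μg/ml IL-1β. The series was fitted to a four-parameter sigmoid.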

For data set [3], the system named is primary astrocytes. Kind of data set: MTT assay of cell metabolic activity. In kind it is cell-based, rat. In general terms: Tetrazolium dyes change colour on reduction, which living cells bring about.
Data set [4] deals with primary astrocytes. Kind of data set: Cell proliferation by double Ki67/DAPI fluorescence staining. In kind it is cell-based, rat. Particulars: 24 hours.
The test system of data set [5] is primary astrocytes. Kind of data set: Morphometric analysis of GFAP-immunostained astrocytes. In kind it is cell-based, rat. Particulars: 24 hours. In a few lines: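 Astrocytes on PLL-coated coverslips treated with inhibitor for 24 h, then prefixed in 4% PFA and blocked in 5% BSA. Stained with rabbit anti-GFAP (1:500), Alexa-555 secondary, and DAPI. Confocal images analysed in ImageJ for cell area and shape descriptors. Mean ± SE from ≥ 22 cells in 3 random fields, ≥ 2 cultures.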

Data set [6] concerns primary astrocytes. Put plainly: Scratch wound migration assay. In kind it is cell-based, rat. As to conditions: 1–100 μM; 8 and 24 hours.

As to TNFα, the “C3 mRNA abundance (fold-increase in respect to non-stimulated control)” value with C3 is 4.65 ± 2.29 fold-increase. The “Lcn mRNA abundance (fold-increase in respect to non-stimulated control)” value in the data set on Lcn was 49.04 ± 3.34 fold-increase. Moreover, the “Nt5e mRNA abundance (fold-increase in respect to non-stimulated control)” value with Nt5e was 2.49 ± 0.33 fold-increase.

On to `Cn1c(=O)n([C@@H]2O[C@H](COP(=O)(O)CP(=O)(O)O)[C@@H](O)[C@H]2O)cc/c1=N\OCc1ccc(Cl)cc1` [MRS4598], for which the “inhibition of CD73 activity at 1×10^−3 M” value in data set [1] (1×10^−3 M inhibitor) was “complete inhibition”. Besides, in data set [1], the IC50 stood at 110 ± 80 nM and the “% inhibition at indicated concentration” value turned out to be 53.4%. Besides, the “effect on CD73 catalytic activity in reactive astrocytes” value in data set [2] (50 μM, cells treated with TNFα or IL-1β for 24 hours) is “decreased the catalytic activity of CD73”. This molecule also showed an IC50 in data set [2] (astrocytes stimulated with 0.1 μg/ml IL-1β, 1–250 μM) of 5000 ± 260 nM. Further, the “effect on formazan formation (MTT)” value with primary astrocytes [3] (1 μM, 24 hours) was “no effect”. Moreover, the “reduction of formazan formation (MTT)” value with primary astrocytes [3] (concentrations above 10 μM, 24 hours, no apparent concentration dependence) stood at 40%. The “cytotoxic effects on primary astrocytes” value in the data set on primary astrocytes [3] (concentrations as low as 1 μM) is “negligible cytotoxic effects”. The “effect on proliferation rate (Ki67+/DAPI+)” value with primary astrocytes [4] (50 μM and 100 μM, vs control (~22%), p < 0.05) is on record as “modest but significant decrease”. For the same molecule, in the data set on primary astrocytes [5] (10 μM), the “Area (μm^2)” value amounted to 3619.4 ± 552.5 μm^2, the Aspect ratio worked out at 2.3 ± 0.2, the Circularity is reported as 0.55 ± 0.06 and the Roundness was found to be 0.47 ± 0.04. The same molecule displayed a Solidity in the data set with primary astrocytes [5] (10 μM) of 0.84 ± 0.04. Also, in the data set with primary astrocytes [5] (100 μM), the “Area (μm^2)” value is recorded as 1861.8 ± 137.5 ^* μm^2, the Aspect ratio was 2.7 ± 0.2, the Circularity turned out to be 0.43 ± 0.03 and the Roundness came out at 0.42 ± 0.04. For the same molecule, in the data set with primary astrocytes [5] (100 μM), the Solidity was determined as 0.77 ± 0.02. Moreover, in the data set on primary astrocytes [6], the “effect on astrocyte migration velocity (wound closure)” value is reported as “did not affect migration velocity of astrocytes, except at the highest tested concentration of 100 μM”.

In the case of `Nc1ncnc2c1ncn2[C@@H]1O[C@H](COP(=O)(O)CP(=O)(O)O)[C@@H](O)[C@H]1O` [APCP, 5’-(α,β-methylene)diphosphate adenosine, reference compound], the Ki in data set [1] (Cheng-Prusoff equation, Km for rat CD73 53.0 ± 4.1 μM) was found to be 132 ± 89 nM. Also, in [1], the IC50 worked out at 2630 ± 1760 nM and the “% inhibition at indicated concentration” value was found to be 18.6%. The “effect on proliferation rate (Ki67+/DAPI+)” value in the data set on primary astrocytes [4] (indicated concentrations) is listed as “no apparent effect”. Also, in the data set with primary astrocytes [5] (100 μM), the “Area (μm^2)” value was 3181.9 ± 607.2 μm^2, the Aspect ratio turned out to be 2.2 ± 0.2, the Circularity is reported as 0.49 ± 0.03 and the Roundness amounted to 0.54 ± 0.07. Besides, the Solidity with primary astrocytes [5] (100 μM) came to 0.75 ± 0.04.

Consider “IL-1β: proinflammatory cytokine used to induce the reactive astrocyte phenotype”, for which, in the data set on C3, the “C3 mRNA abundance (fold-increase in respect to non-stimulated control)” value worked out at 3.13 ± 0.69 fold-increase. Also, in the data set on Lcn, the “Lcn mRNA abundance (fold-increase in respect to non-stimulated control)” value was found to be 24.22 ± 6.21 fold-increase.

As a reminder, the IC50 is the concentration that inhibits the measured activity by half. Read a low IC50 as inhibition by little substance. Usually % inhibition stands for the change of the read-out against control, counted positive when it falls. Read a high % inhibition as a strong effect. For orientation: Ki means the equilibrium dissociation constant of an inhibitor or competing ligand from its target. Low readings indicate tighter binding, high ones weaker binding.
